According to ChEMBL document CHEMBL4265873, “Design and discovery of silybin analogues as antiproliferative compounds using a ring disjunctive - Based, natural product lead optimization approach” (Eur J Med Chem, 2017):

Tests used:
[1] = Cytotoxicity in human CRL1459 cells assessed as reduction in cell viability incubated for 68 hrs by MTT assay; format: cell-based
In short: (§1)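 Cells were trypsinised and seeded at 5x10^3 cells/well. Compound was added at 0, 0.1, 0.3, 1, 3, 10, 30 and 100 µM for 68 h. MTT (4 mg/mL solution) was then added for 4 h, and the formazan was dissolved in DMSO. Absorbance read at 570 nm. IC50 was derived from % survival across the eight concentrations. Mean ± SD of three independent experiments, each in triplicate.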

BT-20 = experiment: Cytotoxicity in human BT20 cells assessed as reduction in cell viability incubated for 68 hrs by MTT assay; format: functional, cell-based; conditions: BT-20, 68 h; in short: as §1
HEK293 = experiment: Cytotoxicity in HEK293 cells assessed as reduction in cell viability incubated for 68 hrs by MTT assay; format: cell-based; conditions: Homo sapiens, HEK293, 68 h; in short: as §1
MCF7 [2] = experiment: Cytotoxicity in human MCF7 cells assessed as reduction in cell viability incubated for 68 hrs by MTT assay; format: functional, cell-based; conditions: MCF7, 68 h; in short: as §1
MDA-MB-231 = experiment: Cytotoxicity in human MDA-MB-231 cells assessed as reduction in cell viability incubated for 68 hrs by MTT assay; format: functional, cell-based; conditions: MDA-MB-231, 68 h; in short: as §1
PANC-1 = experiment: Cytotoxicity in human PANC1 cells assessed as reduction in cell viability incubated for 68 hrs by MTT assay; format: functional, cell-based; conditions: PANC-1, 68 h; in short: as §1
2008 = experiment: Cytotoxicity in human OV2008 cells assessed as reduction in cell viability incubated for 68 hrs by MTT assay; format: functional, cell-based; conditions: Homo sapiens, 2008, 68 h; in short: as §1
DU-145 = experiment: Cytotoxicity in human DU145 cells assessed as reduction in cell viability incubated for 68 hrs by MTT assay; format: functional, cell-based; conditions: DU-145, 68 h; in short: as §1
CHO = experiment: Cytotoxicity in CHO cells assessed as reduction in cell viability incubated for 68 hrs by MTT assay; format: cell-based; conditions: Cricetulus griseus; in short: as §1
A2780 = experiment: Cytotoxicity in human A2780 cells assessed as reduction in cell viability incubated for 68 hrs by MTT assay; format: functional, cell-based; conditions: A2780, 68 h; in short: as §1
ZR-75-1 = experiment: Cytotoxicity in human ZR-75-1 cells assessed as reduction in cell viability incubated for 68 hrs by MTT assay; format: functional, cell-based; conditions: ZR-75-1, 68 h; in short: as §1
MCF7 [3] = experiment: Potency index, ratio of IC50 for silybin to IC50 for test compound for cytotoxicity in human MCF7 cells assessed as reduction in cell viability incubated for 68 hrs by MTT assay; format: functional

SMILES	IC50 [1] [µM]	IC50 (BT-20) [µM]	IC50 (HEK293) [µM]	IC50 (MCF7 [2]) [µM]	IC50 (MDA-MB-231) [µM]	IC50 (PANC-1) [µM]	IC50 2008 [µM]	IC50 (DU-145) [µM]	IC50 (CHO) [µM]	IC50 (A2780) [µM]	IC50 (ZR-75-1) [µM]	Ratio IC50 (MCF7 [3])
O=C(/C=C/c1cccc(OCc2ccccc2)c1)c1ccc(Cl)cc1Cl	7.8	19.2	24.9	9.4	6.8	27.2	5.2	27.3	27.5	21.4	9.4	
O=C(/C=C/c1cccc(OCc2ccccc2)c1)c1ccc(Cl)cc1	12.8	63.2	22.8	24.8	21.5	21.3	20	43.4	43.6	56.4	20	
COc1cc(C2Oc3cc(/C=C/C(=O)c4ccccc4O)ccc3OC2CO)ccc1O (stereo not given)				12.1								
Cc1ccc(C(=O)/C=C/c2cccc(OCc3ccccc3)c2)cc1	19.8	61	8.2	21.7	15.6	41.6	12.9	25.6	26.4	20.5	25.8	
O=C(/C=C/c1ccccc1)c1ccccc1 [CHALCONE]	6.4	21.1	10.7	12.6	6.7	26	33.4	50.1	23	67.5	13.7	
O=C(/C=C/c1cccc(OCc2ccccc2)c1)c1cccc(Br)c1	7.2	7.1	7.1	7.9	6.9	6.4	5.7	9.1	9.2	6.3	8.3	
COc1cc([C@H]2Oc3cc([C@H]4Oc5ccccc5C(=O)[C@@H]4O)ccc3O[C@@H]2CO)ccc1O				13.8								
O=C(/C=C/c1cccc(OCc2ccccc2)c1)c1ccccc1Br	2.4	1.8	2.2	1.6	1.8	61.2	1.2	3	9.1	2.5	2.9	142
COc1cc([C@H]2Oc3cc([C@H]4Oc5cc(O)cc(O)c5C(=O)[C@@H]4O)ccc3O[C@@H]2CO)ccc1O [SILYBIN A]				223								
O=C(/C=C/c1cccc(OCc2ccccc2)c1)c1ccc(Br)cc1	5.3	7.4	5.4	6.5	6.4	2.1	1	5.7	9	1.8	6.5	
O=C(/C=C/c1cccc(OCc2ccccc2)c1)c1ccccc1	7.8	25.5	14.1	9.8	20	23.5	4.9	42.4	22	6.7	8.5	
O=C(/C=C/c1cccc(OCc2ccccc2)c1)c1ccc(Cl)c(Cl)c1Cl	2.5	3.9	2.4	2.4	2.4	2.4	1.5	6.4	8.6	1.5	6.2	
O=C(/C=C/c1cccc(OCc2ccccc2)c1)c1ccc([N+](=O)[O-])cc1	26	80.9	59.3	17.5	23.3	25.4	49	52.5	82.4	56.4	37.7	
COc1ccc(C(=O)/C=C/c2cccc(OCc3ccccc3)c2)cc1	25.4	38.3	79.8	6	12.4	44.3	17.2	51.3	22.9	38.1	19.9	
